# From PubChem
# A selection: hits, their analogues and other compounds. The true share with any hit is near 4%.
# TAAR1 antag: antagonists of human TAAR1. Q96RJ0. CHO RD-HGA16 TAAR1, Fluo-8 calcium fluorescence, antagonist. inhibition, % at 3 µM. 360,000 compounds, 1.5% hits. AID 624466;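 active = inhibition above a per-plate cutoff, the mean inhibition of test compounds on that plate plus 3 SD, cut at about 49% in these data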
#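 Test system: CHO RD-HGA16 cells bearing hTAAR1 | Reagent: β-PEA, EC80 | Compound dosing: 3 µM, single point | Schedule: Dye loading 75 min at 37 °C, then 30 min room temperature | Signal: Calcium fluorescence with Fluo-8 | Evaluation: Percent inhibition of PEA-evoked calcium signal, max/basal emission ratio | Control set: DMSO-only wells and EC80 β-PEA-stimulated wells | Repeats: Singlicate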
# OX1R antag-1: OX1R (human) antagonism. inhibition, % at 6.6 µM. 330,000 compounds, 1.8% hits. AID 485270. O43613. OX1R-expressing cells, FRET antagonist read-out; in the data active = inhibition mostly above about 38%, no sharp cut-off; inactive = mostly below about 40%
# CHO parental Ca: counter-screen: ATP calcium response change in parental CHO cells. parental CHO-K1, ATP-induced calcium, Fluo-8 fluorescence. AID 463079. inhibition, % at 5.6 µM. 330,000 compounds, 0.63% hits;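 active = inhibition above that plate's mean sample inhibition plus 3 SD, cut at about 26% in these data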
#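 Material – parental CHO cells · Reagent – ATP stimulus · Compound – single nominal dose of 5.6 µM per compound · Detection – Fluo-8 fluorescence · Read-out basis – percent inhibition of calcium signal · Controls – ATP-challenged DMSO wells low, unchallenged DMSO wells high · Repeats – no replicates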
# TAAR1 ag: agonists of human TAAR1; Q96RJ0; CHO RD-HGA16 TAAR1, Fluo-8 calcium fluorescence; vehicle wells 0%, saturating PEA agonist 100%; AID 624467; 360,000 compounds, 0.99% hits; activation, % at 3 µM;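 active = activation above the mean activation of all test compounds in the run plus 3 SD, cut at about 38% in these data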
#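 Repeats: no replicates (n 1) | Material: CHO-derived RD-HGA16 cells with stable Gα16 and human TAAR1 | Technique: Kinetic Fluo-8 calcium fluorescence | Schedule: 17-24 h seeding, 75 min 37 °C dye, 30 min RT | Evaluation: % activation from peak over basal fluorescence ratio, DMSO-to-PEA scaled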
# NTR1 agonist: agonists of human neurotensin receptor NTR1 | NTR1-U2OS beta-arrestin-GFP spot imaging, agonist mode | activation, % at 20 µM | 330,000 compounds, 0.17% hits;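 active = activation at or above 40% of the spot to cytoplasm intensity ratio, with at least 20 cells analyzed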
# Target sequence (P30989 whole entry, looked up): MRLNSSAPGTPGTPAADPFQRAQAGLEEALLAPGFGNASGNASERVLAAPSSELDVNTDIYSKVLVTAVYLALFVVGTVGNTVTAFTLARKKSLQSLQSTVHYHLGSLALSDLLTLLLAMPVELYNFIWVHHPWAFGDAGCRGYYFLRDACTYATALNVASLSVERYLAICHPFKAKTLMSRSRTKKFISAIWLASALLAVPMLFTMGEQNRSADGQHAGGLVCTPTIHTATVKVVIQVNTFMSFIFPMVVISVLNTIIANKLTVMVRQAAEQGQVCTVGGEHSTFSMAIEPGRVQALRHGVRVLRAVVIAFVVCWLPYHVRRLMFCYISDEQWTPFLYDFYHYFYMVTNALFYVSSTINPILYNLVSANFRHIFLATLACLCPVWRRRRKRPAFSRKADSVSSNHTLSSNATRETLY
# OX1R antag-2: blocks the human orexin 1 receptor. O43613. CHO/OX1R cells, Fluo-8 calcium fluorescence, orexin A. inhibition, % at 5 µM. 330,000 compounds, 0.43% hits;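 active = inhibition above its plate's threshold, mean inhibition of all tested compounds on the plate plus 3 SD, cut at about 37% in these data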
# TAAR1 nonsel count: nonselective antagonism, TAAR1 counter-screen; inhibition, % at 3 µM; counterscreen cell line, calcium fluorescence, antagonist mode; shares compounds with TAAR1 antag; AID 651780; 2,400 compounds, 77% hits; in the data active = inhibition above about 22%;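 also: CHO-Ga16 host cells stimulated with ATP at an EC80 level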
# TAAR1 antag conf: human TAAR1 antagonism, confirmed; shares compounds with TAAR1 antag; TAAR1-expressing cells, fluorescence antagonist read-out; inhibition, % at 3 µM; 2,400 compounds, 40% hits; in the data active = inhibition above about 49%;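 also: CHO-Ga16 host cells challenged with agonist PEA near its EC80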
# Ga16 ag counter: counter-screen for TAAR1 antagonists: nonselective Ga16 agonists; shares compounds with TAAR1 antag; Ga16-expressing cells, calcium fluorescence, agonist counterscreen; activation, % at 3 µM; 2,400 compounds, 18% hits; AID 651953; in the data active = activation above about 12%
# TAAR1 ag counter: activates human TAAR1 in antagonist counter-screen; shares compounds with TAAR1 antag; hTAAR1 cell line, fluorescence activation, agonist mode; activation, % at 3 µM; 2,400 compounds, 2% hits; AID 651955; in the data active = activation above about 37%;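 also: CHO cells stably expressing TAAR1 with calcium dye readout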
# Numbers stand for hits; – = inactive; · = not tested or not shown.
SMILES,TAAR1 antag,OX1R antag-1,CHO parental Ca,TAAR1 ag,NTR1 agonist,OX1R antag-2,TAAR1 nonsel count,TAAR1 antag conf,Ga16 ag counter,TAAR1 ag counter
COC(=O)c1cc(Nc2cc(C)c3c(O)cccc3n2)cc(C(=O)OC)c1,63,–,–,–,–,–,24,–,–,–
COc1ccccc1NS(=O)(=O)c1cc(NC(=O)C(C)(C)C)ccc1N1CCOCC1,72,–,–,–,–,–,29,58,–,–
CCOc1ccc(CCn2c(-c3ccco3)nc3ccccc3c2=O)cc1OCC,58,–,–,–,–,–,31,–,–,–
Cc1ccc(-n2c(C)cc(/C=N/Nc3ccc([N+](=O)[O-])cn3)c2C)cc1,·,–,–,·,–,–,–,·,–,·
Cc1ccc(NC(=O)c2ccc(N3C(=O)C4CC=C(Cl)CC4C3=O)cc2)cc1 (stereo unspecified),63,–,–,–,–,–,24,–,13,–
Cc1nn(C)cc1C(C(=O)NC1CCCCC1)N(C(=O)Cc1cccs1)c1ccc(Cl)cc1 (stereo unspecified),61.1,–,–,–,–,–,29.7,53.5,13.3,–
CCC(C)[C@H]1CN=C(N)N1CCc1cccc(F)c1 (stereo partly specified),–,–,–,–,–,–,·,·,·,·
Cc1onc(-c2ccccc2)c1C(=O)NC(=S)NNC(=O)c1ccc(O)cc1O,–,–,–,–,–,–,·,·,·,·
OCCNc1nc(Nc2cc(Cl)ccc2OC2CCCC2)nc(N2CCCC2)n1,49,–,–,–,–,–,22,–,–,–
CC(C)(C)c1ccc(OCc2ccc(C(=O)Nc3cccnc3)o2)cc1,75,–,29,–,–,–,50,61,–,–
O=C(Nc1cccc(-c2cnc3ccccc3n2)c1)C1CC(=O)N(c2ccccc2)C1 (stereo unspecified),80,–,–,–,–,–,45,63,16,–
Nc1[nH]c(C(=O)c2ccccc2)c(-c2ccc(Cl)cc2)c1C(=O)c1c[nH]c2ccccc12,–,·,·,–,·,·,·,·,·,·
O=c1c2ccccc2nc(/C=C/c2cc(Br)ccc2O)n1CCCO,58,–,–,–,–,–,–,–,–,–
COc1ccc2c(C(=O)NCc3ccc4c(c3)OCO4)c(-c3ccc(S(C)(=O)=O)cc3)sc2c1,64,–,–,–,–,–,36,55,–,–
O=C(Nc1cccc(S(=O)(=O)NC2=NCCCCC2)c1)c1cc(-c2ccco2)nc2ccccc12,51,–,–,–,–,–,30,–,–,–
O=C1NC(=S)S/C1=C\c1coc2ccc(O)cc2c1=O,–,–,–,–,–,–,·,·,·,·
Cc1cc(C)nc(SCc2nnc(SCC(=O)N3CCCc4ccccc43)o2)n1,–,–,–,–,–,–,·,·,·,·
Cc1ccnc(NC(=O)c2cc([N+](=O)[O-])cc([N+](=O)[O-])c2)c1,–,–,–,–,–,–,·,·,·,·
COc1ccccc1N(C)S(=O)(=O)c1ccc(C(=O)NCc2ccc3c(c2)OCO3)cc1,67,–,–,–,–,–,31,53,–,–
COc1ccc(-c2cc(NC(=O)Cc3c[nH]c4ccccc34)ccc2Nc2cccnc2)c(OC)c1,64,·,·,–,·,·,32,52,–,–
Cc1cccc(OCC(=O)N(C)CC(=O)Nc2cccc(F)c2)c1C,–,–,–,–,–,–,·,·,·,·
CCOC(=O)c1c(-c2ccc(C)o2)csc1NC(=O)CN1CCOCC1,–,–,–,–,–,–,·,·,·,·
O=C1OCC(c2ccccc2)=C1c1ccccc1,–,–,–,–,–,–,·,·,·,·
